According to PMC10427982 (eBioMedicine, 2023):
Marks after values point to notes of the source that are not given here.

Legend:
[1] = after remdesivir 30 mg/kg i.v.; cited from earlier work
[2] = system: human airway epithelial cells (HAE); details: cited from earlier work
[3] = animal models; cited from earlier work
[4] = Multisite microdialysis pharmacokinetics after molnupiravir; type: in vivo, rat
Outline: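 Pregnant Sprague–Dawley rats (gestation day 16, 300 ± 50 g), fasted 12 h, under urethane anaesthesia (1 g/kg i.p.). Test compound in normal saline, with the ENT inhibitor in 10% DMSO/90% PEG-400, given together via the femoral vein. Microdialysis probes sit in the jugular vein, fetus, placenta and amniotic fluid, perfused with ACD solution. Dialysates are collected every 20 min for 6 h and assayed by UHPLC-MS/MS. n = 6, mean ± SEM.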

[5] = cited from earlier work
[6] = Multisite microdialysis pharmacokinetics after molnupiravir; type: in vivo, rat; remark: listed apart in the source
Outline: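 Pregnant Sprague–Dawley rats at gestation day 16 (300 ± 50 g), fasted 12 h and anaesthetised with urethane 1 g/kg i.p. Test compound in normal saline given alone via femoral vein catheter. Unbound drug and metabolite sampled by microdialysis in jugular vein, fetus, placenta and amniotic fluid, perfused with citrate-dextrose solution. Dialysates every 20 min over 6 h, UHPLC-MS/MS. Ratios taken as AUC quotients ×100%. n = 6, mean ± SEM.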

human ENT1 = details: cited from earlier work
[7] = single and multiple doses; cited from earlier work
[8] = lactating rats administered molnupiravir; cited from earlier work
human ENT2 = details: cited from earlier work
[9] = female, Sprague-Dawley, rat, amniotic fluid, iv, 100 mg/kg, with NBMPR (ENT inhibitor) 10 mg/kg i.v., co-administered
[10] = female, Sprague-Dawley, rat, blood, iv, 100 mg/kg, with NBMPR (ENT inhibitor) 10 mg/kg i.v., co-administered
[11] = female, Sprague-Dawley, rat, fetus, iv, 100 mg/kg, with NBMPR (ENT inhibitor) 10 mg/kg i.v., co-administered
[12] = female, Sprague-Dawley, rat, placenta, iv, 100 mg/kg, with NBMPR (ENT inhibitor) 10 mg/kg i.v., co-administered
[13] = placenta, + NBMPR 10 mg/kg i.v.
[14] = blood, molnupiravir 100 mg/kg i.v. alone
[15] = female, Sprague-Dawley, rat, amniotic fluid dialysate, iv, 100 mg/kg
[16] = female, Sprague-Dawley, rat, blood dialysate, iv, 100 mg/kg
[17] = female, Sprague-Dawley, rat, fetus dialysate, iv, 100 mg/kg
[18] = female, Sprague-Dawley, rat, placenta dialysate, iv, 100 mg/kg
[19] = amniotic fluid, + NBMPR 10 mg/kg i.v.
[20] = amniotic fluid, molnupiravir 100 mg/kg i.v. alone
[21] = fetus, molnupiravir 100 mg/kg i.v. alone
[22] = placenta, molnupiravir 100 mg/kg i.v. alone

N#C[C@@]1(c2ccc3c(N)ncnn23)O[C@H](CO)[C@@H](O)[C@H]1O [GS-441524]
Transfer ratio from mother to amniotic fluid [1]: 0.71 ± 0.19 | Transfer ratio from mother to fetus [1]: 0.51 ± 0.18 | Transfer ratio from mother to placenta [1]: 0.35 ± 0.09 | EC50 [2]: 180 nM

CC(C)C(=O)OC[C@H]1O[C@@H](n2ccc(NO)nc2=O)[C@H](O)[C@@H]1O [Molnupiravir]
Increase of the bioavailability of NHC [3]: more than 90% | AUC(0-inf) [4, 9]: 2770 ng·h/mL | Cmax [4, 9]: 2140 ± 640 ng/mL | MRT [4, 9]: 1.47 h | half-life [4, 9]: 3.12 ± 0.833 h | AUC(0-inf) [4, 10]: 49600 ng·h/mL | Cmax [4, 10]: 261000 ± 111000 ng/mL | MRT [4, 10]: 0.283 h | clearance [4, 10]: 59.2 ± 22.6 mL/min/kg | half-life [4, 10]: 0.2 ± 0.0167 h | AUC(0-inf) [4, 11]: 1650 ng·h/mL | Cmax [4, 11]: 2410 ± 180 ng/mL | MRT [4, 11]: 0.833 h | half-life [4, 11]: 0.433 ± 0.1 h | AUC(0-inf) [4, 12]: 1880 ng·h/mL | Cmax [4, 12]: 1020 ± 190 ng/mL | half-life [4, 12]: 3 ± 1.42 h | MRT [4, 13]: 3.95 ± 1.48 h | Fetal finding at lower dose ([5]; 500 mg/kg): decreased fetal body weight | Fetal finding at high dose ([5]; 1000 mg/kg): internal and skeletal malformations of the fetus | NOAEL for maternal and developmental toxicity [5]: 250 mg/kg | Finding at doses eight times the normal dose / expected exposure ([5]; pregnant rat model): developmental toxicity | Time up to which detected ([6]; blood, molnupiravir 100 mg/kg i.v.): up to 200 min | CL [6, 14]: 21.89 ± 2.99 mL/min/kg | Time for the maximum concentration in the conceptus ([6]; conceptus, molnupiravir 100 mg/kg i.v.): approximately 40 min | Kp ([6]; female, Sprague-Dawley, rat, amniotic fluid (relative to blood), iv, 100 mg/kg): 0.05 ± 0.01 | concentration at 60 min ([6]; female, Sprague-Dawley, rat, amniotic fluid dialysate, intravenous, 100 mg/kg): 1.48 ng/mL | AUC(0-inf) [6, 15]: 4660 ng·h/mL | Cmax [6, 15]: 2110 ± 380 ng/mL | half-life [6, 15]: 13.8 ± 2.88 h | MRT ([6]; female, Sprague-Dawley, rat, amniotic fluid, iv, 100 mg/kg): 1.73 h | concentration at 140 min ([6]; female, Sprague-Dawley, rat, blood dialysate, intravenous, 100 mg/kg): 18.2 ng/mL | AUC(0-inf) [6, 16]: 61600 ng·h/mL | Cmax [6, 16]: 219000 ± 42300 ng/mL | half-life [6, 16]: 0.183 ± 0.0333 h | MRT ([6]; female, Sprague-Dawley, rat, blood, iv, 100 mg/kg): 0.267 h | Kp ([6]; female, Sprague-Dawley, rat, fetus (relative to blood), iv, 100 mg/kg): 0.03 ± 0.01 | concentration at 140 min ([6]; female, Sprague-Dawley, rat, fetus dialysate, intravenous, 100 mg/kg): 3.02 ng/mL | AUC(0-inf) [6, 17]: 3310 ng·h/mL | Cmax [6, 17]: 3540 ± 1320 ng/mL | half-life [6, 17]: 0.483 ± 0.0833 h | MRT ([6]; female, Sprague-Dawley, rat, fetus, iv, 100 mg/kg): 0.7 h | Kp ([6]; female, Sprague-Dawley, rat, placenta (relative to blood), iv, 100 mg/kg): 0.02 ± 0.009 | concentration at 80 min ([6]; female, Sprague-Dawley, rat, placenta dialysate, intravenous, 100 mg/kg): 15.1 ng/mL | AUC(0-inf) [6, 18]: 2420 ng·h/mL | Cmax [6, 18]: 2560 ± 730 ng/mL | half-life [6, 18]: 1 ± 0.417 h | MRT ([6]; female, Sprague-Dawley, rat, placenta, iv, 100 mg/kg): 1.17 h | Time within which metabolized to NHC ([6]; molnupiravir 100 mg/kg i.v.): ≤ 20 min

O=c1nc(NO)ccn1[C@@H]1O[C@H](CO)[C@@H](O)[C@H]1O [NHC, β-D-N4-hydroxycytidine]
Bioavailability [3]: poor bioavailability | Interaction with transporter (human ENT1): interacts | AUCtissue/AUCblood (biodistribution ratio) [4, 19]: 0.19 ± 0.05 | Cmax [4, 19]: 4.21 ± 0.44 ^d μg/mL | MRT [4, 19]: 4.9 ± 1.28 h | Tmax [4, 19]: 100 ± 14 ^d min | t1/2 [4, 19]: 181 ± 56 ^d min | Cmax ([4]; blood, + NBMPR 10 mg/kg i.v.): 97260 ± 24950 ng/mL | MRT ([4]; blood, + NBMPR 10 mg/kg i.v.): 0.933 ± 0.1 h | t1/2 ([4]; blood, + NBMPR 10 mg/kg i.v.): 66 ± 3 min | AUCtissue/AUCblood (biodistribution ratio) ([4]; fetus, + NBMPR 10 mg/kg i.v.): 0.27 ± 0.07 | Cmax ([4]; fetus, + NBMPR 10 mg/kg i.v.): 4.69 ± 1.92 ^d μg/mL | MRT ([4]; fetus, + NBMPR 10 mg/kg i.v.): 12.7 ± 4.25 h | Tmax ([4]; fetus, + NBMPR 10 mg/kg i.v.): 93 ± 16 ^d min | t1/2 ([4]; fetus, + NBMPR 10 mg/kg i.v.): 507 ± 178 ^d min | AUCtissue/AUCblood (biodistribution ratio) [4, 13]: 0.14 ± 0.06 | Cmax [4, 13]: 2.95 ± 0.97 ^d μg/mL | MRT [4, 13]: 4.18 ± 1.08 h | Tmax [4, 13]: 106 ± 12 ^d min | t1/2 [4, 13]: 157 ± 56 ^d min | Median Tmax in plasma [7]: 1 h | Detection in plasma of nursing pups [8]: can be detected | Concentration in dialysate sample (representative chromatogram) ([6]; amniotic fluid dialysate, 60 min after administration): 10.05 ng/mL | AUCtissue/AUCblood (biodistribution ratio) [6, 20]: 0.19 ± 0.03 | Cmax [6, 20]: 4.78 ± 0.83 ^b μg/mL | MRT [6, 20]: 2.82 ± 0.13 h | Tmax [6, 20]: 150 ± 33 min | t1/2 [6, 20]: 148 ± 52 ^b min | Concentration in dialysate sample (representative chromatogram) ([6]; blood dialysate, 140 min after molnupiravir 100 mg/kg i.v.): 960 ng/mL | Cmax [6, 14]: 116500 ± 3870 ng/mL | MRT [6, 14]: 0.95 ± 0.1 h | Tmax [6, 14]: 40 min | t1/2 [6, 14]: 45 ± 5 min | Time post-administration until which detected ([6]; dialysates of all organs): 360 min | Concentration in dialysate sample (representative chromatogram) ([6]; fetus dialysate, collected at 140 min): 185 ng/mL | AUCtissue/AUCblood (biodistribution ratio) [6, 21]: 0.29 ± 0.11 | Cmax [6, 21]: 7.20 ± 2.10 ^b μg/mL | MRT [6, 21]: 2.62 ± 0.167 h | Tmax [6, 21]: 123 ± 11 ^b min | t1/2 [6, 21]: 492 ± 305 ^b min | Concentration in dialysate sample (representative chromatogram) ([6]; placenta dialysate, 80 min after administration): 126.2 ng/mL | AUCtissue/AUCblood (biodistribution ratio) [6, 22]: 0.09 ± 0.01 | Cmax [6, 22]: 2.98 ± 0.42 ^b μg/mL | MRT [6, 22]: 2.6 ± 0.167 h | Tmax [6, 22]: 90 ± 16 min | t1/2 [6, 22]: 138 ± 18 ^b min | Transfer ratio across the blood-placenta barrier ([6]; range over fetus, placenta, amniotic fluid): 9–29% | Interaction with transporter (human ENT2): interacts
